Results as given in ChEMBL document CHEMBL1949649, “5-sulfonyl-benzimidazoles as selective CB2 agonists-part 2” (Bioorg Med Chem Lett, 2012).
≈ marks a conversion by molar mass, not a printed value. Calls of active or inactive are those of the source. The rule behind the calls is not given here.

How the values were obtained:
[1] = Drug metabolism in human liver microsomes after 15 mins; type: ADME, Microsome; conditions: read-out: Drug metabolism
Cannabinoid receptor 1 = Cannabinoid receptor 1 (Homo sapiens, UniProt P21554); experiment: Agonist activity at human CB1 receptor; type: functional
Cannabinoid receptor 2 = Cannabinoid receptor 2 (Homo sapiens, UniProt P34972); experiment: Agonist activity at human CB2 receptor; type: functional
Rattus norvegicus [2] = experiment: Toxicity in rat assessed as decrease in body temperature at 10 mg/kg, ip by modified tetrad test; type: organism-based; design: dose 10 mg/kg, route intraperitoneal; conditions: in vivo
Rattus norvegicus [3] = experiment: Toxicity in rat chronic constriction injury-induced neuropathic pain model assessed as tolerance at 40 mg/kg/day, sc after 5 to 8 days; type: organism-based; design: route subcutaneous; conditions: in vivo
Outline: (§1)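 Chronic constriction injury of rats (n = 7 per group); daily subcutaneous dosing over repeated days, with morphine as comparator. Cold allodynia read as lifting on a cold plate at 0 °C for 4 min.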

[4] = Absolute oral bioavailability in Beagle dog at 5 mg/kg; type: ADME, organism-based, Canis lupus familiaris; conditions: in vivo
Outline: (§2)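 Beagle dogs dosed at 1 mg/kg iv and 5 mg/kg po; plasma kinetics give clearance, volume of distribution, iv and po half-life, and absolute oral bioavailability.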

Rattus norvegicus [5] = experiment: Toxicity in rat up to 40 mg/kg, ip by modified tetrad test; type: organism-based; design: dose 40 mg/kg, route intraperitoneal; conditions: in vivo
[6] = Half life in Sprague-Dawley rat at 2.5 mg/kg, iv; type: ADME, organism-based; design: dose 2.5 mg/kg, route intravenous; conditions: in vivo
Mus musculus = experiment: Antiinflammatory activity in mouse EAE model of multiple sclerosis assessed as delay in neurological signs of autoimmune encephalomyelitis disease progression at 40 mg/kg/day, po administered from day 8 to day 16; type: functional, organism-based
Outline: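 Mice with experimental autoimmune encephalomyelitis given chronic oral dosing at 40 mg/kg; neurological signs scored as EAE disease scores over time.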

[7] = Drug metabolism in rat liver microsomes at 5 uM after 60 mins; type: ADME, Microsome; conditions: read-out: Drug metabolism
Outline: (§3)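 Test compound incubated at 5 µM with liver microsomes (human, rat, mouse or dog) for 60 min; read-out is % of compound metabolised.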

[8] = Drug metabolism in human liver microsomes at 5 uM after 60 mins; type: ADME, Microsome; conditions: read-out: Drug metabolism; outline: as §3
Rattus norvegicus [9] = experiment: Antinociceptive activity in rat at 10 mg/kg by hot plate method; type: functional, organism-based; design: dose 10 mg/kg
[10] = Half life in Beagle dog at 5 mg/kg, po; type: ADME, organism-based, Canis lupus familiaris; design: dose 5 mg/kg, route oral; conditions: in vivo; outline: as §2
[11] = Volume of distribution in Beagle dog at 1 mg/kg, iv and 5 mg/kg, po; type: ADME, organism-based, Canis lupus familiaris; conditions: in vivo; outline: as §2
Rattus norvegicus [12] = experiment: Antinociceptive activity in rat at 10 mg/kg by paw flick test; type: functional, organism-based; design: dose 10 mg/kg
Rattus norvegicus [13] = species: Rattus norvegicus; experiment: Antihyperalgesic activity against carrageenan-induced thermal hyperalgesia in rat; type: functional, organism-based
[14] = Drug metabolism in mouse liver microsomes at 5 uM after 60 mins; type: ADME, Microsome; conditions: read-out: Drug metabolism; outline: as §3
Rattus norvegicus [15] = experiment: Antiallodynic activity in rat chronic constriction injury-induced neuropathic pain model assessed as reversal of pain response at 40 mg/kg/day, sc; type: functional, organism-based; outline: as §1
[16] = Solubility of the compound in 10% cyclodextrin
[17] = Clearance in Sprague-Dawley rat at 2.5 mg/kg, iv and 10 mg/kg, po; type: ADME, organism-based; conditions: in vivo
[18] = Absolute oral bioavailability in Sprague-Dawley rat at 10 mg/kg; type: ADME, organism-based; conditions: in vivo
[19] = Solubility of the compound in water; type: physicochemical
[20] = Half life in Beagle dog at 1 mg/kg, iv; type: ADME, organism-based, Canis lupus familiaris; design: dose 1 mg/kg, route intravenous; conditions: in vivo; outline: as §2
[21] = Half life in Sprague-Dawley rat at 10 mg/kg, po; type: ADME, organism-based; design: dose 10 mg/kg, route oral; conditions: in vivo
Rattus norvegicus [22] = species: Rattus norvegicus; experiment: Antihyperalgesic activity against Freund's adjuvant-induced thermal hyperalgesia in rat; type: functional, organism-based
[23] = Volume of distribution in Sprague-Dawley rat at 2.5 mg/kg, iv and 10 mg/kg, po; type: ADME, organism-based; conditions: in vivo
[24] = Ratio drug uptake in brain to plasma of Sprague-Dawley rat at 2.5 mg/kg, iv and 10 mg/kg, po; type: ADME, organism-based; conditions: read-out: BPR
Outline: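 Rat tissue distribution study; brain and plasma levels compared as brain/plasma ratio.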

[25] = Drug metabolism in dog liver microsomes at 5 uM after 60 mins; type: ADME, Canis lupus familiaris, Microsome; conditions: read-out: Drug metabolism; outline: as §3
Rattus norvegicus [26] = experiment: Antiallodynic activity in rat chronic constriction injury-induced neuropathic pain model assessed as reversal of pain response at 40 mg/kg/day, sc after 12 days; type: functional, organism-based; outline: as §1
Rattus norvegicus [27] = experiment: Antinociceptive activity in rat at 10 mg/kg by tail withdrawal reflex test; type: functional, organism-based; design: dose 10 mg/kg
[28] = Clearance in Beagle dog at 1 mg/kg, iv and 5 mg/kg, po; type: ADME, organism-based, Canis lupus familiaris; conditions: in vivo; outline: as §2
[29] = Lipophilicity, Log P of the compound; type: physicochemical; conditions: octanol/water

Cannabinoid receptor 2, sequence (P34972 whole entry): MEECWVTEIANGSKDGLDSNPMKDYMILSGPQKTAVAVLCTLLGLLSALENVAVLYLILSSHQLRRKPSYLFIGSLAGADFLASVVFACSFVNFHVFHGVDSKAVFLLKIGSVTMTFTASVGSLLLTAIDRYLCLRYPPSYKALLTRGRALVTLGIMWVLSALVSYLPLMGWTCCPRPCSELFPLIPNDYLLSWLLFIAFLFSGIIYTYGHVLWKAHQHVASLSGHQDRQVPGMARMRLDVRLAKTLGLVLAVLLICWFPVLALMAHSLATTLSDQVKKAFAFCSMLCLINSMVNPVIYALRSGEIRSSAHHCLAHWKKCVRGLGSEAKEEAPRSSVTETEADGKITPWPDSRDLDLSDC
Cannabinoid receptor 1, sequence (P21554 whole entry): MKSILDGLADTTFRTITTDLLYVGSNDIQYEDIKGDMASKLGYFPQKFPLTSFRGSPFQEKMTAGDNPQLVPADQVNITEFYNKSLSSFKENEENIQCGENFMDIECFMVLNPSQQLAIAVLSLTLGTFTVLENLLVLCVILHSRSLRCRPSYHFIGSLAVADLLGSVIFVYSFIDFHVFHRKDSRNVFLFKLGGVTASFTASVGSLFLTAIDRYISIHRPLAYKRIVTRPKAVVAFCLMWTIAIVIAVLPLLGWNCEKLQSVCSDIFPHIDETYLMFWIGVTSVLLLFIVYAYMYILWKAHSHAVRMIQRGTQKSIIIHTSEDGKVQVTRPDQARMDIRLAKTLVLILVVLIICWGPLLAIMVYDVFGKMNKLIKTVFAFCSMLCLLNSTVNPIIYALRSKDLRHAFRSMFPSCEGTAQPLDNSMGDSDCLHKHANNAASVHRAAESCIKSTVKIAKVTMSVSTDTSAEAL

SMILES: CC(C)(C)c1nc2cc(S(=O)(=O)CC3CC3)ccc2n1CC1CCN(C=O)CC1
- metabolised at 0.25 h [1]: 16%
- EC50 (Cannabinoid receptor 1): 2510 nM

SMILES: COCCOc1cc(S(=O)(=O)c2ccc3c(c2)nc(C(C)(C)C)n3CC2CCOCC2)ccn1
- EC50 (Cannabinoid receptor 2): 1.3 nM
- metabolised at 0.25 h [1]: 53%

SMILES: CC(C)(C)c1nc2cc(S(=O)(=O)CCCC(F)(F)F)ccc2n1CC1CCN(C(=O)C(F)(F)F)CC1
- metabolised at 0.25 h [1]: 20%
- EC50 (Cannabinoid receptor 1): > 10000 nM

SMILES: CC(C)(C)c1nc2cc(S(=O)(=O)c3nccs3)ccc2n1CC1CCN(C=O)CC1
- EC50 (Cannabinoid receptor 2): 8.4 nM
- Activity (Rattus norvegicus [2]): Toxic
- EC50 (Cannabinoid receptor 1): 321 nM

SMILES: CC(=O)NCCCCCc1cc(S(=O)(=O)c2ccc3c(c2)nc(C(C)(C)C)n3CC2CCOCC2)ccn1
- EC50 (Cannabinoid receptor 2): 5.6 nM
- metabolised at 0.25 h [1]: 86%
- EC50 (Cannabinoid receptor 1): > 10000 nM

SMILES: CC(C)(C)c1nc2cc(S(=O)(=O)CCCC(F)(F)F)ccc2n1CC1CCNCC1
- EC50 (Cannabinoid receptor 2): 240 nM
- EC50 (Cannabinoid receptor 1): > 10000 nM

SMILES: CC(=O)N1CCC(Cn2c(C(C)(C)C)nc3cc(S(=O)(=O)CCCO)ccc32)CC1
- EC50 (Cannabinoid receptor 1): > 10000 nM

SMILES: CC(C)(C)c1nc2cc(S(=O)(=O)CCCC(F)(F)F)ccc2n1CC1CCN(C=O)CC1
- metabolised at 0.25 h [1]: 17%
- EC50 (Cannabinoid receptor 1): 5620 nM

SMILES: COCCCNc1cc(S(=O)(=O)c2ccc3c(c2)nc(C(C)(C)C)n3CC2CCOCC2)ccn1
- EC50 (Cannabinoid receptor 2): 0.8 nM
- metabolised at 0.25 h [1]: 99%

SMILES: COCC(=O)N1CCC(Cn2c(C(C)(C)C)nc3cc(S(=O)(=O)CCCC(F)(F)F)ccc32)CC1
- EC50 (Cannabinoid receptor 1): > 10000 nM

SMILES: CC(=O)N1CCC(Cn2c(C(C)(C)C)nc3cc(S(=O)(=O)CCCC(F)(F)F)ccc32)CC1
- EC50 (Cannabinoid receptor 2): 13 nM
- metabolised at 0.25 h [1]: 17%
- EC50 (Cannabinoid receptor 1): > 10000 nM

SMILES: CCS(=O)(=O)c1ccc2c(c1)nc(C(C)(C)C)n2CC1CCN(C=O)CC1
- EC50 (Cannabinoid receptor 2): 23 nM
- metabolised at 0.25 h [1]: 7%
- EC50 (Cannabinoid receptor 1): > 10000 nM

SMILES: CCS(=O)(=O)c1ccc2c(c1)nc(C(C)(C)C)n2CC1CCS(=O)(=O)CC1
- EC50 (Cannabinoid receptor 2): 28 nM
- EC50 (Cannabinoid receptor 1): > 10000 nM

SMILES: CN1CC[C@]23c4c5ccc(O)c4O[C@H]2[C@@H](O)C=C[C@H]3[C@H]1C5 [MORPHINE]
- Activity (Rattus norvegicus [3]): Non-toxic

SMILES: CC(=O)N1CCC(Cn2c(C(C)(C)C)nc3cc(S(=O)(=O)c4nccs4)ccc32)CC1
- bioavailability [4]: 100%
- EC50 (Cannabinoid receptor 2): 7.7 nM
- Activity (Rattus norvegicus [5]): Non-toxic
- half-life [6]: 3.5 h
- Activity (Mus musculus): Active
- metabolised at 1 h, 5 µM [7]: 0%
- metabolised at 0.25 h [1]: 9%
- metabolised at 1 h, 5 µM [8]: 12%
- Activity (Rattus norvegicus [9]): inactive
- half-life [10]: 5 h
- Vd [11]: 3.7 L/kg
- Activity (Rattus norvegicus [12]): inactive
- Activity (Rattus norvegicus [13]): inactive
- metabolised at 1 h, 5 µM [14]: 6%
- Activity (Rattus norvegicus [15]): Active
- solubility [16]: 8000 µg/mL (≈ 17.4 mM)
- clearance [17]: 53.3 mL/min/kg
- EC50 (Cannabinoid receptor 1): 3430 nM
- bioavailability [18]: 35%
- solubility [19]: 20 µg/mL (≈ 0.0434 mM)
- half-life [20]: 4 h
- half-life [21]: 3.1 h
- Activity (Rattus norvegicus [22]): inactive
- Vd [23]: 1.3 L/kg
- Kp [24]: 0.05
- metabolised at 1 h, 5 µM [25]: 0%
- Activity (Rattus norvegicus [26]): Active
- Activity (Rattus norvegicus [27]): inactive
- clearance [28]: 11.7 mL/min/kg
- logP [29]: 1.9
